# An excerpt weighted towards active compounds, which were near 2.9% of everything screened.
# Cneo AK release: Cryptococcus neoformans cell lysis inducers, primary screen, AK release luminescence, single concentration; lysis activity, % at 15 µM; 360,000 compounds, 0.2% hits; AID 651654, 2012; C. neoformans lysis, adenylate kinase release luminescence, 4 h; normalised: neutral wells 0, clomiphene wells 100;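 active = mean lysis activity across replicates of at least 80%, whatever share of replicates individually reach that level; inactive = mean lysis activity below 80%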
#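 Signal: Adenylate kinase release luminescence | Assay system: Log-phase Cryptococcus neoformans yeast cells | Input: Cells at 5 × 10^6 per mL | Buffer or medium: Fresh YPD growth medium | Compound: Single dose | Schedule: Static 4 h at 37 °C with compound, 1 h detection | Controls: Clomiphene | Read-out: Luminescence rise reflecting yeast cell lysis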
# FGF22 binding: binders of human FGF22 protein, primary screen, FGF22 synaptogenesis inhibitor project, biophysical, thermal shift, single point; Fibroblast growth factor 22 (Homo sapiens), Q9HCT0; recombinant FGF22 thermal shift, SYPRO orange fluorescence; percent of sucrose octasulfate shift, DMSO zero; activity (Tm shift, normalised), % at 9.99 µM; 340,000 compounds, 1.5% hits;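 active = mean Tm shift, scaled 0 neutral to 100 positive control, at about 1.3% or above, every replicate too, limit read from the data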
# Target sequence (Q9HCT0 whole entry, looked up): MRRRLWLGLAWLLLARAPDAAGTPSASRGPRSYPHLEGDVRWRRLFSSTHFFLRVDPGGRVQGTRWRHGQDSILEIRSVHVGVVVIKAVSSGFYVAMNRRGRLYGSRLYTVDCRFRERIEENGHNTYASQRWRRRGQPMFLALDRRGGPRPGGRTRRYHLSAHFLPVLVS
# Vif inh: HIV Vif self-association inhibitors, primary screen, imaging, HEK293T, single point. HEK293T cells, Vif self-association by quenched fluorescence, 24 h. inhibition, % at 7.49 µM. 340,000 compounds, 0.35% hits; in the data active = inhibition above about 50%, passing the limit was not always enough
# PGC1a acetyl inh: inhibitors of PGC1a acetylation signal, primary screen, cell-based, U2OS, AlphaScreen, inhibitor mode | AlphaScreen anti-acetyl-lysine; with virally co-expressed GCN5 acetyltransferase | inhibition, % at 15.6 µM | 350,000 compounds, 0.17% hits | AID 651687, 2012;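 active = every replicate shows inhibition of at least 40%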;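 also: 0% = neutral control wells and 100% = positive control wells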
# rRNA inh HTS: reduced GFP signal of wild-type E. coli, primary screen, bacterial rRNA inhibitor project, GFP/RFP fluorescence, OD600, single point; 350,000 compounds, 1.6% hits; AID 720706, 2013; GFP signal change (wild-type ribosome), % (test concentration not listed); E. coli WT GFP vs humanized-ribosome RFP mutants, 24 h; hits give low values; DMSO median 0, no signal -100;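 active = significant combined selectivity score with lowered wild-type GFP, culture density cut under 30%, mutant RFP and density less affected; inactive = any of these conditions unmet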
# PglD inh: C. jejuni PglD acetyltransferase inhibitors, primary screen, biochemical, DTNB colorimetric, single point. purified PglD enzyme, DTNB colorimetric CoA detection. inhibition, % at 12.5 µM. 360,000 compounds, 0.098% hits. AID 602405, 2012; in the data active = inhibition above about 16%, passing the limit was not always enough
# Starred values were filed as active, the others as inactive; x = no result given; ! = repeats disagree.
SMILES,Cneo AK release,FGF22 binding,Vif inh,PGC1a acetyl inh,rRNA inh HTS,PglD inh
Cc1ccc(S(=O)(=O)N2CCOCC2)cc1NC(=O)COC(=O)c1cccc(Cl)c1Cl,-1,x,15,x,-32*,-4
Cc1[nH]c2ccc(F)cc2c1CCN(Cc1cccnc1)C(=S)Nc1cccc(F)c1,x,44*,0,-16,-51,x
Cc1ccc(S(=O)(=O)Nc2ccc3c(c2)C(=O)N([C@H](C)CO)C[C@@H](C)[C@@H](CN(C)C(=O)Nc2ccc4c(c2)OCO4)OCCCC[C@H](C)O3)cc1,x,0,x,5,-4,x
CC(C)NC(=O)N(C)C[C@@H]1OCCCC[C@@H](C)Oc2ccc(NC(=O)c3ccccc3)cc2C(=O)N([C@H](C)CO)C[C@@H]1C,111*,0,x,2,-2,2
O=C(NCC(c1ccc(F)cc1)N1CCOCC1)c1ccccc1F (configuration not stated),x,0,-1,-8,13,x
Cc1ccc(Cl)cc1N1CCN(S(=O)(=O)c2ccc3[nH]c(=O)c(=O)[nH]c3c2)CC1,-2,0,7,1,-29*,-2
CN(C(=O)c1cccc(NC(=O)Cc2ccc(NC(=O)C3CCCN(C(=O)C4CC4)C3)cc2)c1)C1CCCC1 (configuration not stated),-1,43*,2,x,10,4
C[C@@H]1CN([C@H](C)CO)C(=O)c2cc(NC(=O)C3CCCCC3)ccc2O[C@@H](C)CCCCO[C@@H]1CN(C)C(=O)NC1CCCCC1,0,-1,x,12,0,2
Cc1cc(-c2ccccc2)nc(SC(C(=O)O)c2ccccc2)n1 (configuration not stated),-3,43*,26,-5,9,6
O=C(O)c1cccc(Nc2ccnc(Nc3cccc(C(=O)O)c3)n2)c1,5,0,140*,x,1,-2
C[C@@H]1CCCCO[C@@H](CN(C)S(=O)(=O)c2ccc(Cl)cc2)[C@H](C)CN([C@@H](C)CO)C(=O)c2cc(NC(=O)Nc3ccc(F)cc3)ccc2O1,56,0,x,-5,1,0
COc1cccc(S(=O)(=O)Nc2ccc3c(c2)OC[C@H](C)NC[C@@H](C)[C@H](OC)CN(C)C3=O)c1,87*,0,x,-7,1,1
C=CCN(CC=C)C(=S)NC(=O)Cc1cccc2ccccc12,x,43*,-2,-7,-61,x
O=c1[nH]c(=O)n(-c2ccc(F)cc2)c2c1C(C(F)(F)F)(C(F)(F)F)N=C(c1ccc(F)cc1)N2,-1,1.9*,0,x,-41,0
O=C(Nc1ccccc1)N1CC(=O)N2[C@H](CO)[C@@H](c3ccc(-c4ccc(F)cc4)cc3)[C@@H]2C1,x,x,x,x,-36,x
CCOC(=O)c1sc(SC)c(C(C)=O)c1C,-2,x,6,5,x,-6
COc1ccc(NC(=S)N2CCC(C(=O)c3ccc(Cl)cc3)CC2)cc1,0,0,16,6,4,11
CO[C@@H]1CN(C)C(=O)c2ccc(NC(=O)C3CCOCC3)cc2OC[C@@H](C)N(S(=O)(=O)c2ccc(C)cc2)C[C@H]1C,1,0,x,-15,-3,0
C[C@@H]1CCn2cc(nn2)COC[C@@H](c2ccccc2)NC1=O,x,x,x,x,1,x
C[C@H]1CN([C@@H](C)CO)C(=O)c2cccc(NS(=O)(=O)c3ccc(Cl)cc3)c2O[C@H]1CN(C)Cc1ccc(-c2ccccc2)cc1,50,-1,x,0,x,7
NC(=O)[C@@H]1CCCN1Cc1nc(-c2ccc(C(F)(F)F)cc2)no1,x,43*,-12,x,-4,x
C#CCOCCOCCOCCNc1nc(N2CCN(C(=O)[C@H](CO)n3cc([C@@H](N)C(C)C)nn3)CC2)nc(N2CCN(C(=O)[C@H](CCCCN)n3cc([C@@H](N)[C@H](C)CC)nn3)CC2)n1,1,43*,x,x,8,-3
COc1cccc(S(=O)(=O)Nc2ccc3c(c2)[C@H]2C[C@H](CC(=O)NCc4cccc(F)c4)O[C@@H](CO)[C@H]2O3)c1,94*,0,x,-9,-5,3
COc1ccc(CC(=O)NNC(=O)CCc2ccccc2)cc1OC,x,43*,-3,x,22,x
N#Cc1ccc(-c2ccc([C@H]3[C@@H](CO)N4C(=O)CN(C(=O)C5CCCCC5)C[C@@H]34)cc2)cc1,x,0,x,3,-4,x
SMILES,Cneo AK release,FGF22 binding,Vif inh,PGC1a acetyl inh,rRNA inh HTS,PglD inh
Cc1ccc(NC(=O)COC(=O)Cn2nc(-c3ccc(F)cc3)oc2=O)cc1C,-2,44*,-3,-2,-3,-7
Cc1cccc(NC(=O)Nc2ccccc2)n1,-5,0,2,x,-2,-3
COCC(=O)Nc1ccc2c(c1)OC[C@@H](C)N(C(=O)Cc1cccnc1)C[C@@H](C)[C@H](OC)CN(C)C2=O,2,0,x,-6,x,-1
CC1(C)C2CC=C(/C=N/NC(=O)c3ccc(O)cc3)C1C2 (configuration not stated),x,x,4,x,x,x
CSc1nnc2c(n1)OC(c1ccccn1)N(C(C)=O)c1ccccc1-2 (configuration not stated),1,43*,-20,x,x,2
Cc1noc(C)c1NC(=O)N(C)C[C@H]1Oc2c(NS(C)(=O)=O)cccc2C(=O)N([C@@H](C)CO)C[C@H]1C,5,0,x,-9,1,3
Nc1nc(N)c(Cc2ccc(Cl)cc2Cl)c(N)n1,x,0,-1,9,-29*,x
CC(C)C#Cc1ccc([C@H]2[C@@H](CO)N3C(=O)CN(C(=O)C4CCCCC4)C[C@H]23)cc1,x,1,x,-15,6,x
COc1ccc(/C=C2\CCc3ccccc3C2=O)cc1CN1CCOCC1,-2,0,-10,-1,-30*,0
O=C(N/C=C/n1cnc2cc(C(F)(F)F)ccc21)c1ccc(F)cc1,0,0,x,x,x,1
COc1cc2c(cc1NC(=O)C(C)Sc1cccc[n+]1[O-])oc1ccccc12 (configuration not stated),x,0,-12,x,-33*,x
O=C1NC(c2ccccc2)c2c(-c3ccccc3)n[nH]c21 (configuration not stated),x,0,x,x,22,x
O=C(CCN1C(=O)c2cccc3cccc(c23)C1=O)NCc1ccco1,x,44*,-7,x,9,x
O=[N+]([O-])c1ccc(CNc2ccc(Cl)cc2)s1,-3,0,0,-6,-53,-7
O=C(N/N=C/c1ccccc1C(F)(F)F)c1ccc2nc[nH]c2c1,-3,0,-8,7,-25*,1
O=C(c1ccccc1F)N1C[C@H]2O[C@@H](CNS(=O)(=O)c3ccccc3)CC[C@H]21,x,x,x,0,x,x
